The results in this text go back to ChEMBL document CHEMBL1131065, “1,4- and 2,6-disubstituted amidoanthracene-9,10-dione derivatives as inhibitors of human telomerase” (J Med Chem, 1998).

The test system of one experiment is CH1. Kind of experiment: Concentration required to inhibit CH1-cell growth by 50%. The format is functional, cell-based. The note with it: Homo sapiens. In outline: (§1)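 Human ovarian carcinoma cells grown as monolayers in DMEM with 10% FBS, 2 mM glutamine and 0.5 µg/mL hydrocortisone under 6% CO2. 3000–6000 cells per well, attached overnight. Salts dissolved in water, added in quadruplicate at final 0.05, 0.25, 1, 5 and 25 µM for 96 h. Cells fixed with TCA and stained with SRB, absorbance read at 540 nm. IC50 taken from mean absorbance as % of untreated control.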

The next experiment relates to SK-OV-3. Kind of experiment: Concentration required to inhibit SKOV-3-cell growth by 50%. The note with it: Homo sapiens. The format is functional, cell-based. An outline of the steps: as §1
A further experiment concerns A2780. Briefly: Concentration required to inhibit A2780-cell growth by 50%. The format is functional, cell-based. The note with it: Homo sapiens. In outline:
as §1

Experiment [1] concerns the target DNA polymerase I, thermostable (Thermus aquaticus) (UniProt P19821). Briefly: Inhibition of Taq polymerase at 10 uM (Slight inhibition). In outline:
(§2)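 Compound at final 10 µM in a PCR mix: pCI-neo vector template, forward/reverse primers, Tris-HCl pH 8.8 buffer, 2.5 mM MgCl2, 200 µM each dNTP, 1.25 U thermostable polymerase. Run 30 cycles (94/55/72 °C). Products separated on 2% agarose with ethidium bromide and compared to a no-drug water control (~1 kb product); inhibition graded semiquantitatively.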

For experiment [2] the target is unchanged. Briefly: Inhibition of Taq polymerase at 50 uM (Total inhibition). An outline of the steps:
(§3)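 Compound at final 50 µM in PCR with pCI-neo template and primers, Tris-HCl pH 8.8 buffer, 2.5 mM MgCl2, 200 µM each dNTP, 1.25 U thermostable polymerase. Run 30 cycles of 94 °C 1 min, 55 °C 1 min, 72 °C 2.5 min. Agarose/ethidium bromide read-out against a water no-drug control, scored semiquantitatively.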

For experiment [3], the target named is T1, Telomerase reverse transcriptase (Homo sapiens, UniProt O14746). Briefly: Inhibition of telomerase activity. In outline:
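Modified cell-free TRAP using CHAPS lysate of exponentially growing A2780 cells. Protein (0.04 µg) incubated with TS primer, 50 µM dNTPs and [α-32P]dCTP in TRAP buffer (pH 8.3) ± compound at 1–50 µM for 20 min at 25 °C. Telomerase heat-killed at 80 °C, then 31-cycle PCR with CX primer and Taq. Products read by denaturing gel/phosphorimaging or TCA filter scintillation counting. IC50 taken relative to controls.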

The target of experiment [4] is DNA polymerase I, thermostable (Thermus aquaticus) (UniProt P19821). Kind of experiment: Inhibition of Taq polymerase at 10 uM (No inhibition). An outline of the steps: as §2
Sequence of DNA polymerase I, thermostable (Thermus aquaticus) (P19821 whole entry): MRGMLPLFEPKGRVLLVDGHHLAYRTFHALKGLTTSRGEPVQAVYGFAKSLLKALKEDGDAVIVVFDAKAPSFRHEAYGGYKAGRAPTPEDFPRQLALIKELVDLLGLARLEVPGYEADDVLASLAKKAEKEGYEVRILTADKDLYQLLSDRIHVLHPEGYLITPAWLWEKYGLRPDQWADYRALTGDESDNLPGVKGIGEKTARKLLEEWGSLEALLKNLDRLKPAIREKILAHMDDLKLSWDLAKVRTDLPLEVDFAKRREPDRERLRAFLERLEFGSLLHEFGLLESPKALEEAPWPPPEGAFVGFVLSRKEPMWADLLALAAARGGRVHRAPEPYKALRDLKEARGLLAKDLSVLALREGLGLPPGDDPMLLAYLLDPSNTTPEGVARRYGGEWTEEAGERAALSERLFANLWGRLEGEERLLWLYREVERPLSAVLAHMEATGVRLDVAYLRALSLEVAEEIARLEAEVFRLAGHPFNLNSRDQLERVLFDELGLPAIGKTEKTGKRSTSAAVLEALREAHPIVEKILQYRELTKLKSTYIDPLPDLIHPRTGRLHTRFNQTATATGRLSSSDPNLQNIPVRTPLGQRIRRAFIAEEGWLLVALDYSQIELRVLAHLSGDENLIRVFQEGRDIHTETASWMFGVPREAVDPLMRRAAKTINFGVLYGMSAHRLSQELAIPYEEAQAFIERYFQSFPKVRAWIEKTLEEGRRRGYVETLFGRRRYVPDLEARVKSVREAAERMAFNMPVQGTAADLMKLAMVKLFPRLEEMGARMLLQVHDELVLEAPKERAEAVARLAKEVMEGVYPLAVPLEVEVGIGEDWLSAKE
Experiment [5] has the same target. Kind of experiment: Inhibition of Taq polymerase at 50 uM (No inhibition). In outline: as §3
Experiment [6] shares this target. Briefly: Inhibition of Taq polymerase at 10 uM (Significant inhibition). In outline:
as §2

For experiment [7], the target named is T1, Telomerase reverse transcriptase. Kind of experiment: Concentration required to inhibit telomerase activity. An outline of the steps:
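Cell-free modified TRAP assay. Enzyme source is a CHAPS lysate of exponentially growing A2780 ovarian carcinoma cells, which was clarified and stored at -80 °C. Protein (0.04 μg) was incubated with TS primer, dNTPs and [α-32P]dCTP in TRAP buffer (pH 8.3) ± agent at 1, 5, 10, 20 and 50 μM for 20 min at 25 °C. Telomerase was then heat-inactivated at 80 °C, followed by 31-cycle PCR with CX primer. Products were quantified by gel phosphorimaging or by TCA-precipitated filter scintillation counting. IC50 is relative to controls.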

Each structure is given as a SMILES string. Activity calls are given as the source filed them. The calls are words filed in the database; no cut-off is given here.

T1 sequence (O14746 whole entry): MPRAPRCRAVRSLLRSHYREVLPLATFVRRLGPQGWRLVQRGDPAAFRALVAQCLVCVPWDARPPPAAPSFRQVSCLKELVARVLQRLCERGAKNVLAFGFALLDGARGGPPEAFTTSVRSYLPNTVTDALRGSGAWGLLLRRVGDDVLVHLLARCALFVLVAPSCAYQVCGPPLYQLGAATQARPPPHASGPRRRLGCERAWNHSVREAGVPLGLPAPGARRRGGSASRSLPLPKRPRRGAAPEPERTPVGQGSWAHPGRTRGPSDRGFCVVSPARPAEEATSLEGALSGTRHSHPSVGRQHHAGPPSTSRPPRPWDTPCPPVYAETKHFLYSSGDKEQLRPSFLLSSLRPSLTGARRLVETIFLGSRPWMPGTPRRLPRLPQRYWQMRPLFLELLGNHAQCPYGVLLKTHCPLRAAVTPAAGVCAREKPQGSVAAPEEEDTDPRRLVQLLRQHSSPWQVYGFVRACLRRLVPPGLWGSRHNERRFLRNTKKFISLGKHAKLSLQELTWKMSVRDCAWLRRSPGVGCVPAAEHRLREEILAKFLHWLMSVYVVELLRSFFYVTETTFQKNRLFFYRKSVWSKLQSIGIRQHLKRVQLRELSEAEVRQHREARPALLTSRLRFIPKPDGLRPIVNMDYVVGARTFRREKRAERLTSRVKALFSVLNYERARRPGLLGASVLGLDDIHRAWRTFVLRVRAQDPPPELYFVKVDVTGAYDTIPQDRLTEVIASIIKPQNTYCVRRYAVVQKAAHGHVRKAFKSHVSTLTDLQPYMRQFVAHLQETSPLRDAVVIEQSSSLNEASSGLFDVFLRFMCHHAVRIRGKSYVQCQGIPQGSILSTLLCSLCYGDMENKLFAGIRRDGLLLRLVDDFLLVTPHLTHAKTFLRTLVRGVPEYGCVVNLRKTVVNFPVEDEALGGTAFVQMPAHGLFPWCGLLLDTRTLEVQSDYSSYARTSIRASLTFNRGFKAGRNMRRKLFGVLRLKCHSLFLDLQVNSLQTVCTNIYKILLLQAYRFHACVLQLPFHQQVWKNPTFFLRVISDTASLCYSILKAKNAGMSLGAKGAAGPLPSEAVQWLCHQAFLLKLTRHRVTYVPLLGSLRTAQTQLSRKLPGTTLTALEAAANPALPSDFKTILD

The IC50 is the midpoint of a concentration-inhibition curve. As to `C[N+](C)(C)CCC(=O)Nc1ccc(NC(=O)CC[N+](C)(C)C)c2c1C(=O)c1ccccc1C2=O`, the figures for the IC50 with CH1, in the experiment with SK-OV-3 and in the experiment with A2780 were 2 µM, 11.5 µM and 2.15 µM, respectively.
For the molecule `O=C1c2c(O)ccc(O)c2C(=O)c2c(NCCNCCO)ccc(NCCNCCO)c21`, the inhibition entry in experiment [1] and in experiment [2] was “Weak inhibition” each time.
Regarding `C[N+]1(CCC(=O)Nc2ccc(NC(=O)CC[N+]3(C)CCCCC3)c3c2C(=O)c2ccccc2C3=O)CCCCC1`, the IC50 worked out at 4.3 µM in the experiment with CH1, 32.5 µM in the experiment on SK-OV-3, 11.1 µM in experiment [3] and 1.75 µM with A2780.
With `C[N+]1(CCC(=O)Nc2ccc3c(c2)C(=O)c2ccc(NC(=O)CC[N+]4(C)CCCCC4CO)cc2C3=O)CCCCC1CO` (centres undefined), the IC50 came to 2.3 µM in the experiment on CH1, 1.8 µM in the experiment on SK-OV-3 and 1.25 µM with A2780.
Turning to `C[N+]1(CCC(=O)Nc2ccc(NC(=O)CC[N+]3(C)CCCCC3CO)c3c2C(=O)c2ccccc2C3=O)CCCCC1CO` (centres undefined), the IC50 was 0.54 µM in the experiment on CH1, 1.5 µM in the experiment on SK-OV-3, 9.4 µM in [3] and 0.38 µM with A2780.
Consider `O=C(CCN1CCCCC1CO)Nc1ccc(NC(=O)CCN2CCCCC2CO)c2c1C(=O)c1ccccc1C2=O` (centres undefined), for which the IC50 with CH1 is 0.064 µM; in the experiment on SK-OV-3 it was 0.27 µM; with A2780, 0.02 µM.
As for `C[N+]1(CCC(=O)Nc2ccc(NC(=O)CC[N+]3(C)CCOCC3)c3c2C(=O)c2ccccc2C3=O)CCOCC1`, the IC50 with CH1 stood at 1.65 µM; in the experiment on SK-OV-3, 8.5 µM; in [3], 34.5 µM; in the experiment on A2780, 0.76 µM.
As to `CCC[N+](C)(CCC)CCC(=O)Nc1ccc2c(c1)C(=O)c1ccc(NC(=O)CC[N+](C)(CCC)CCC)cc1C2=O`, the IC50 is 0.68 µM in the experiment with CH1, 2 µM in the experiment on SK-OV-3 and 0.5 µM in the experiment with A2780.
`CCCN(CCC)CCC(=O)Nc1ccc2c(c1)C(=O)c1ccc(NC(=O)CCN(CCC)CCC)cc1C2=O`: the IC50 with CH1 was 1.4 µM; in the experiment with SK-OV-3, 2.4 µM; in experiment [3], greater than 50 µM; with A2780 it was 0.38 µM.
For `CCCN(CCC)CCC(=O)Nc1ccc(NC(=O)CCN(CCC)CCC)c2c1C(=O)c1ccccc1C2=O`, the IC50 came to 0.48 µM in the experiment on CH1, 4.5 µM in the experiment on SK-OV-3, 50 µM in [3] and 0.13 µM in the experiment on A2780. Moreover, the Taq inhibition entry in experiment [4] and in experiment [5] was “inactive” each time.
In the case of `O=C(CCN1CCOCC1)Nc1ccc2c(c1)C(=O)c1ccc(NC(=O)CCN3CCOCC3)cc1C2=O`, the IC50 is 20 µM with CH1, 9 µM in the experiment on SK-OV-3, greater than 50 µM in experiment [3] and 4.8 µM in the experiment on A2780.
On to `CCC[N+](C)(CCC)CCC(=O)Nc1ccc(NC(=O)CC[N+](C)(CCC)CCC)c2c1C(=O)c1ccccc1C2=O`, for which the IC50 with CH1 turned out to be 4.45 µM; in the experiment with SK-OV-3, 16 µM; with A2780, 1.4 µM.
On the same counts, the results for `CN(C)CCC(=O)Nc1ccc2c(c1)C(=O)c1ccc(NC(=O)CCN(C)C)cc1C2=O` are 1.8 µM, 2.9 µM and 2.55 µM.
`O=C(CCN1CCOCC1)Nc1ccc(NC(=O)CCN2CCOCC2)c2c1C(=O)c1ccccc1C2=O`: the IC50 turned out to be 1.95 µM in the experiment on CH1, 21 µM in the experiment with SK-OV-3, 33.5 µM in experiment [3] and 3.7 µM in the experiment with A2780.
On to `C[N+]1(CC(=O)Nc2ccc3c(c2)C(=O)c2ccc(NC(=O)C[N+]4(C)CCCCC4)cc2C3=O)CCCCC1`, for which the IC50 in the experiment with CH1 was 4.3 µM; in the experiment with SK-OV-3, 9 µM; in the experiment with A2780 it was 6.5 µM.
In the same order, the values of `C[N+]1(CCC(=O)Nc2ccc3c(c2)C(=O)c2ccc(NC(=O)CC[N+]4(C)CCOCC4)cc2C3=O)CCOCC1` are 1.7 µM, 3 µM and 1.9 µM.
`O=C(CN1CCCCC1)Nc1ccc2c(c1)C(=O)c1ccc(NC(=O)CN3CCCCC3)cc1C2=O`: the IC50 in the experiment with CH1 is 5.05 µM; in the experiment with SK-OV-3 it was 5 µM; in [3], greater than 50 µM; in the experiment on A2780, 1.65 µM.
Regarding `COc1cccc2c1C(=O)c1c(O)c3c(c(O)c1C2=O)C[C@@](O)(C(=O)CO)C[C@@H]3O[C@H]1C[C@H](N)[C@H](O)[C@H](C)O1` [DOXORUBICIN], the figures for the IC50 in the experiment on CH1, in the experiment on SK-OV-3 and in the experiment with A2780 were 0.0063 µM, 0.078 µM and 0.0096 µM, respectively. Further, the inhibition result in experiment [2] is “Active”. Moreover, the inhibition entry in experiment [6] was “Weak activity”.
As for `O=C(CCN1CCCCC1)Nc1ccc(NC(=O)CCN2CCCCC2)c2c1C(=O)c1ccccc1C2=O`, the figures for the IC50 in the experiment with CH1, in the experiment on SK-OV-3 and in the experiment on A2780 were 0.26 µM, 2.4 µM and 0.29 µM, respectively.
On the same counts, the results for `C[N+]1(CC(=O)Nc2ccc3c(c2)C(=O)c2ccc(NC(=O)C[N+]4(C)CCOCC4)cc2C3=O)CCOCC1` are 18 µM, 45.5 µM and 13 µM.
On to `CN(C)CCC(=O)Nc1ccc(NC(=O)CCN(C)C)c2c1C(=O)c1ccccc1C2=O`, for which the inhibition result in [1] and in [2] was “Weak inhibition” each time. For the same molecule, the IC50 with CH1 is 0.04 µM; in the experiment on SK-OV-3, 0.36 µM; with A2780, 0.016 µM.
For `C[N+](C)(C)CCC(=O)Nc1ccc2c(c1)C(=O)c1ccc(NC(=O)CC[N+](C)(C)C)cc1C2=O`, the IC50 in the experiment on CH1 amounted to 1.9 µM; in the experiment with SK-OV-3, 4.4 µM; in experiment [3] it was 17.3 µM; in the experiment on A2780 it was 2.25 µM.
Take `O=C(CCN1CCCCC1CO)Nc1ccc2c(c1)C(=O)c1ccc(NC(=O)CCN3CCCCC3CO)cc1C2=O` (centres undefined): the IC50 came out at 14.5 µM in the experiment with CH1, 2.4 µM in the experiment with SK-OV-3 and 2.45 µM in the experiment with A2780.
For `Nc1nc2c(ncn2[C@H]2CC[C@@H](COP(=O)(O)OP(=O)(O)OP(=O)(O)O)O2)c(=O)[nH]1` [DIDEOXY GUANOSINE TRIPHOSPHATE], the IC50 in experiment [7] is 8.6 µM.
As for `O=C(CCN1CCCCC1)Nc1ccc2c(c1)C(=O)c1ccc(NC(=O)CCN3CCCCC3)cc1C2=O`, the IC50 with CH1 worked out at 5.9 µM; with SK-OV-3, 4 µM; in experiment [3], 4.5 µM; in the experiment on A2780 it was 1.3 µM.
On the same counts, the results for `O=C(CN1CCOCC1)Nc1ccc2c(c1)C(=O)c1ccc(NC(=O)CN3CCOCC3)cc1C2=O` are 4.15 µM, 4.5 µM, greater than 50 µM and 5.9 µM.
As to `C[N+]1(CCC(=O)Nc2ccc3c(c2)C(=O)c2ccc(NC(=O)CC[N+]4(C)CCCCC4)cc2C3=O)CCCCC1`, the IC50 with CH1 is 1.85 µM; with SK-OV-3, 2.2 µM; in the experiment with A2780, less than 1 µM.
Take `O=C(CCN1CCN(CCO)CC1)Nc1ccc2c(c1)C(=O)c1ccc(NC(=O)CCN3CCN(CCO)CC3)cc1C2=O`: the IC50 stood at 7.9 µM in the experiment on CH1, 7 µM in the experiment on SK-OV-3, 16.5 µM in experiment [3] and 11 µM with A2780.
